This note sets out measurements from paper PMC3823637 (Neuropharmacology, 2013).

Molecules are shown by their SMILES.

What all share (assay type): cell-based
In test [1] the test system is rat hypothalamic neurons (native AT1R). Description: Whole cell patch recordings from neurons in rat hypothalamic slices. The note with it: for effect on Ang-(1-12)-induced depolarization / effect on Ang II-induced depolarization: antagonist/inhibitor 10 μM; for effect on Ang-(1-12)-induced depolarization: prior superfusion of slices; for effect on Ang II-induced depolarization: pretreatment of slices by superfusion. In short, it runs like this:
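Coronal hypothalamic slices (250 μm, vibratome) came from Sprague-Dawley rats, 17-20 days old, of either sex, anaesthetised with 4% isoflurane. Slices were superfused with solution gassed with 95% O2/5% CO2 at 20 ± 1°C. Current-clamp whole-cell recordings were made from neurons […] to the 3rd ventricle. Peptide was puffed by nitrogen from a micropipette at 20-30 min intervals. Slices were pretreated with losartan, PD123319 or captopril at 10 μM each.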

The target in test [2] is T1, AT1R (Homo sapiens, UniProt P30556).
T1 sequence (P30556 1-359): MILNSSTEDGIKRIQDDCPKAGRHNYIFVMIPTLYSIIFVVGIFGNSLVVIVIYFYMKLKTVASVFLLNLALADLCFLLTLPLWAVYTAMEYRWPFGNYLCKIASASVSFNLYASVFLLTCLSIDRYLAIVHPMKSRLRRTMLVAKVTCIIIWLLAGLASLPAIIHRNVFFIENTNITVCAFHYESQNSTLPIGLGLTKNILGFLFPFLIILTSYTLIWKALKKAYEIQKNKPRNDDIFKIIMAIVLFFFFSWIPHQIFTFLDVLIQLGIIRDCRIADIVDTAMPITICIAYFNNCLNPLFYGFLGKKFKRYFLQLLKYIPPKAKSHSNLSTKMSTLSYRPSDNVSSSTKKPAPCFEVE
Description: Ca2+-based FLIPR assay, CHO/16z25 cells transiently expressing AT1R.

Test [3] addresses T1, AT1R. The conditions noted are these: 10 μM losartan; 1 μM Ang II or 10 μM Ang-(1-12), 5 min.

As for `Cc1cc(Cn2cnc3c2C[C@@H](C(=O)O)N(C(=O)C(c2ccccc2)c2ccccc2)C3)ccc1N(C)C` [PD-123319], in test [1], the “effect on Ang-(1-12)-induced depolarization” value is recorded as “not affected”.
Take `CCCCc1nc(Cl)c(CO)n1Cc1ccc(-c2ccccc2-c2nn[nH]n2)cc1` [losartan]: the “effect on Ca2+ response stimulated by Ang-(1-12)” value at AT1R [2] (5 μM Ang-(1-12), losartan 0.1-10 μM, pre-incubated 30 min, dose-dependent) was “effectively suppressed”. Besides, the “effect on Ang II-induced Ca2+ mobilization” value on AT1R [2] (COS-7 and CHO cells transfected with AT1R cDNA) is “suppressed”. For the same compound, in test [1], the “effect on Ang II-induced depolarization” value was “suppressed” and the “effect on Ang-(1-12)-induced depolarization” value is reported as “antagonized”. On AT1R [3], the “effect on Ang-(1-12)- and Ang II-induced ERK responses” value is on record as “inhibited”.
Take `CC[C@H](C)[C@H](NC(=O)[C@H](Cc1ccc(O)cc1)NC(=O)[C@@H](NC(=O)[C@H](CCCNC(=N)N)NC(=O)[C@@H](N)CC(=O)O)C(C)C)C(=O)N[C@@H](Cc1c[nH]cn1)C(=O)N1CCC[C@H]1C(=O)N[C@@H](Cc1ccccc1)C(=O)O` [Ang II, angiotensin II]: in test [1] (Ang II 1 mM in micropipette, pressure ejection), the “hypothalamic neurons depolarized of those examined” value is reported as 10 of the 27. Further, the “membrane depolarization, mean amplitude” value in test [1] (Ang II 1 mM in micropipette, pressure ejection, mean ± SEM, n=10) amounted to 6.9 ± 0.9 mV.
For the compound `C[C@H](CS)C(=O)N1CCC[C@H]1C(=O)O` [captopril], in test [1], the “effect on Ang II-induced depolarization” value is given as “not affected” and the “effect on Ang-(1-12)-induced depolarization” value is on record as “failed to suppress”.
